The record followed here is ChEMBL document CHEMBL1147734, “Synthesis, chiral resolution, and enantiopharmacology of a potent 2,3-benzodiazepine derivative as noncompetitive AMPA receptor antagonist” (J Med Chem, 2006).

Activity calls are given as the source filed them. The calls are words filed in the database; no cut-off is given here.

The species named for experiment [1] is Mus musculus. In words: Ratio of TD50 over ED50 (clonic phase of audiogenic seizures) in DBA/2 mice. It is filed as functional. In outline:
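Protective index: rotarod TD50 divided by clonic-phase audiogenic ED50, both from ip-dosed DBA/2 mice fitted by Litchfield-Wilcoxon.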

For experiment [2], the species on record is Mus musculus. In words: Effect on locomotor activity assessed by rotarod test in DBA/2 mice. It is filed as functional. The essentials: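 Rotarod locomotor deficit in DBA/2 mice after ip dosing across 3.3-200 µmol/kg. TD50 by Litchfield-Wilcoxon with 95% confidence limits, at least 32 animals per value.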
A general note: In the rotarod test animals must keep their balance on a rotating rod.

The test system of experiment [3] is Mus musculus. In words: Effect on tonic phase of audiogenic seizures in DBA/2 mice after 30 min at 3.3-200 umol/kg, ip. The following applies: DBA/2, ip, 0.5 h. It is filed as functional. In outline:
(§1)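 DBA/2 mice, 8-12 g, 22-25 days old, either sex, 10 per group. Dosed ip, vehicle or 3.3-200 µmol/kg, then sound stimulus 30 min later; latency and incidence of each seizure phase scored. ED50 by Litchfield-Wilcoxon, 95% confidence limits, at least 32 animals per value.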

For experiment [4], the target named is T1, Glutamate receptor ionotropic, AMPA (Rattus norvegicus, UniProt P19490+P19491+P19492+P19493). In words: Inhibition of kainate induced [45Ca]2+ uptake in rat cerebellar granule cells expressing AMPA receptor. The class given is functional. The essentials: (§2)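 Primary rat cerebellar granule neurons preincubated 30 min with compound in BSS (HEPES, pH 7.3). Then exposed at room temperature for 10 min to 100 µM kainate with 10 µM glycine, 0.5 mM DTT and 0.5 µCi 45Ca2+. Washed in ice-cold BSS containing 5 mM EGTA, lysed in Triton X-100, radioactivity counted.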

For experiment [5], the system named is Mus musculus. In words: Effect on clonic phase of audiogenic seizures in DBA/2 mice after 30 min at 3.3-200 umol/kg, ip. It is filed as functional. The following applies: DBA/2, ip, 0.5 h. The essentials:
as §1

Experiment [6] has as its target T1, Glutamate receptor ionotropic, AMPA. Kind of experiment: Displacement of [3H]CP-526427 from non competitive […] or benzodiazepine binding site of AMPA receptor from rat forebrain. In outline: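 Adult male Sprague-Dawley rat forebrain membranes (P2 fraction, lysed in Tris acetate) diluted to 0.5 mg protein/mL in 50 mM Tris-HCl pH 7.4. Compound dilution series plus 3 nM [3H]CP-526,427, incubated 20 min at 30 °C, then filtered and counted by scintillation. Nonspecific binding taken with 10 µM unlabeled CP-526,427 or CP-465,022.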
(In general: In a radioligand displacement assay an active substance lowers the binding of a labelled ligand.)

Experiment [7] concerns the target Glutamate receptor ionotropic, AMPA (Rattus norvegicus) (UniProt P19491+P19492+P19493+P19490). Kind of experiment: Inhibition of kainate induced [45Ca]2+ uptake in rat cerebellar granule cells expressing AMPA receptor at 32 uM. It is filed as functional. The essentials:
as §2

The target of experiment [8] is T1, Glutamate receptor ionotropic, AMPA. In words: Displacement of [3H]AMPA from AMPA receptor in rat cerebral cortex synaptic membranes. It is filed as cell membranes, Membrane. The essentials:
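Rat cerebral cortex synaptic membranes with 5 nM [3H]AMPA, following an earlier published method.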

Another experiment has as its target Glutamate NMDA receptor. Kind of experiment: Displacement of [3H]glycine from Gly/NMDA receptor in rat cerebral cortex synaptic membranes. It is filed as cell membranes, Membrane. The essentials:
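Rat cortical synaptic membranes with 8 nM [3H]glycine as ligand, following an earlier published method.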

Experiment [9] concerns the target Glutamate NMDA receptor (Rattus norvegicus) (UniProt P35439+Q00959+Q00960+Q00961+Q62645+Q8VHN2+Q9R1M7). Kind of experiment: Displacement of [3H](+)-MK-801 from rat cortical NMDA ion channel complex at 100 uM. It is filed as protein-complex assay. The essentials: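 Rat cortical membranes washed in 5 mM Tris-HCl pH 7.4 with 0.08% Triton X-100, then pelleted and resuspended through four more cycles. Incubated 120 min at room temperature with 2.5 nM [3H]-(+)-MK-801, glutamic acid and glycine, with or without compound. Bound ligand separated on polyethylenimine-soaked GF/C filters. Nonspecific binding defined with phencyclidine.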

`C[C@@H]1C(=O)NN=C(c2ccc(N)cc2)c2cc3c(cc21)OCO3`: the “Ratio TD50/ED50” value in the experiment listed under Mus musculus [1] was found to be 3.1. Also, the TD50 in the experiment listed under Mus musculus [2] is 34.2 µM/kg. The ED50 with Mus musculus [3] worked out at 1.74 µmol/kg; in the experiment on Mus musculus [5], 11 µmol/kg. Also, the IC50 is 6 µM in [4] and 3.27 µM in experiment [6].

Consider `CC1C(=O)NN=C(c2ccc(N)cc2)c2cc3c(cc21)OCO3` (racemic), for which, in the experiment listed under Mus musculus [1], the “Ratio TD50/ED50” value worked out at 2.4. For the same compound, the TD50 in the experiment listed under Mus musculus [2] worked out at 48.5 µM/kg. Also, the ED50 worked out at 8.3 µmol/kg in the experiment on Mus musculus [3] and 20.2 µmol/kg in the experiment with Mus musculus [5]. Moreover, the IC50 is 12 µM in experiment [4], > 100 µM in experiment [8], > 100 µM at Glutamate NMDA receptor and > 10 µM in [6]. Further, the inhibition was found to be 94% in experiment [7] and 33% in experiment [9].

For `C[C@H]1C(=O)NN=C(c2ccc(N)cc2)c2cc3c(cc21)OCO3`, the “Ratio TD50/ED50” value in the experiment listed under Mus musculus [1] is >1.1. Moreover, the TD50 in the experiment listed under Mus musculus [2] is >100 µM/kg. Further, the ED50 stood at 7.36 µmol/kg in the experiment on Mus musculus [3] and 88.4 µmol/kg in the experiment with Mus musculus [5]. Besides, in experiment [7], the inhibition result was “inactive”. The IC50 in [6] is > 10 µM.

In general, ED50 refers to the dose that gives a 50% effect, or the effect in half of the subjects. The low end stands for an effect at a small dose, the high end for a need for a large dose. Broadly, the IC50 is the midpoint of a concentration-inhibition curve. As usually defined, the inhibition is the percentage by which the read-out fell short of the control.
